Tn6 DDE FP: DD(E)-Tn6 binding inhibition, primary FP screen. P02675. Fibrin DD(E) TRITC-Tn6 fluorescence polarization displacement. inhibition, % at 8.3 µM. 370,000 tested, 0.21% active. AID 720509;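 active = inhibition above a per-campaign cutoff: mean of compounds within control limits plus 3 SD, cut at about 15% in these data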;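 also: 0% = median of all compound wells on the plate and 100% = blocking peptide control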
Target sequence (P02675 whole entry, looked up): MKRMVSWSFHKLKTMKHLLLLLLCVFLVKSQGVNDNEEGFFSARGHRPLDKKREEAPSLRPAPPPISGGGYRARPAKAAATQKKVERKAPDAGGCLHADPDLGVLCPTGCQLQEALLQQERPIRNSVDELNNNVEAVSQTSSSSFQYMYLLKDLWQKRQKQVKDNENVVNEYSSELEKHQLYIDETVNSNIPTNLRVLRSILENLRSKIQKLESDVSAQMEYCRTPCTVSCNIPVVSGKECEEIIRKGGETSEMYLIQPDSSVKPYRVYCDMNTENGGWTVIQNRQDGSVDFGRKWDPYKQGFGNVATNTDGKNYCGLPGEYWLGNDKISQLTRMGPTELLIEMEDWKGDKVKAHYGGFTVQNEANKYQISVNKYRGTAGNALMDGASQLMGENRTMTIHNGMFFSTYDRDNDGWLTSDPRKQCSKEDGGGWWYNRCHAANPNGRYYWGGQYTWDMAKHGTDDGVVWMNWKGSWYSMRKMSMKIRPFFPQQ
DDE Tn7 FP inh: inhibitors of Tn7 peptide binding to human fibrin DD(E); P02675; FP displacement of FITC-Tn7 peptide from fibrin DD(E); 0% = median of compound wells per plate; inhibition, % at 8.3 µM; 370,000 tested, 0.13% active; AID 720508;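 active = inhibition above the mean of compounds falling within the control limits plus 3 SD of them, cut at about 14% in these data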;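 also: 0% = plate median of compound wells and 100% = 10 µM Aha-Tn7 peptide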
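Test system – human fibrin DD(E) · Times – 10 min preincubation, 3 h with tracer, room temperature · Detection – fluorescence polarization of the labelled Tn7 tracer · Measure – percent inhibition normalized to high-control wells · Benchmarks – high control wells with 10 µM unlabelled Aha-Tn7 peptide (full inhibition) · Repeats – singlicate testing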
SKN-1 inh: inhibitors of C. elegans SKN-1 | inhibition, % at 21.8 µM | 360,000 tested, 0.49% active | C. elegans VP596 Pgst-4::GFP/RFP ratio, acrylamide-induced, 24 h;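 active = interference check ratio from 0.5 to 1.5 plus GFP to RFP signal ratio inhibition reaching or exceeding a fixed threshold, cut at about 30% in these data, passing the limit was not always enough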
DAGLB inhibitor: diacylglycerol lipase beta (human) inhibition; Q8NCG7; HEK293T DAGLB membrane lysate, EnzChek fluorogenic substrate; inhibition, % at 5.17 µM; 340,000 tested, 0.059% active; in the data active = inhibition above about 34%;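 also: 0% = enzyme with vehicle and 100% = wells lacking enzyme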
MT1-MMP act inh: MT1-MMP (human) activation inhibition; HT1080 RFP-PRO-GFP cells, GFP/RFP ratio fluorescence, overnight; percent of plate control window, DMSO zero; GFP/RFP ratio change, % at 20 µM; 360,000 tested, 0.061% active;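 active = GFP/RFP ratio change of at least 30% with cell ATP level not reduced by more than half and red fluorescence within 50% of control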
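Assay system: HT1080 cells carrying an RFP-PRO-GFP reporter | Dosing: Single dose of 20 µM compound, 1% DMSO final | Incubation: Cells overnight before dosing, compound overnight, 37 °C, 5% CO2 | Evaluation: GFP/RFP fluorescence ratio | Control set: DMSO and RFP-L50D-GFP cell wells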
PolyA inhibitor: blocks polyadenylation in yeast reporter cells; S. cerevisiae SKY197-pL101 polyadenylation reporter, beta-gal luminescence; efflux-impaired pdr1/pdr3 knockout yeast; score 100 = 6 SD above DMSO; activity score, % at 12 µM; 300,000 tested, 0.02% active; AID 1875;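 active = lowest replicate activity score at least 50, where 100 means six control SD above control mean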;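 also: yeast exposed to compound for 9 h at 30 °C; higher score means more reporter readthrough which indicates perturbed polyadenylation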
* marks the source's active call; other numbers are inactive results; . = not tested or not shown. Only some compounds are listed: those with a hit (about 0.9% of all), similar ones and a draw of the others.

SMILES	Tn6 DDE FP	DDE Tn7 FP inh	SKN-1 inh	DAGLB inhibitor	MT1-MMP act inh	PolyA inhibitor
CCOC(=O)Nc1ccc(NCc2ccc(F)cc2)nc1N	13	23*	14	-7	-10	.
Brc1ccccc1OCCCCn1cnc2ccccc21	-3	7	4	-8	-11	-16
C#Cc1cccc(-n2nnc(C(=O)OC)c2-c2ccccc2)c1	-7	-7	38*	1	0	1
CCOC(=O)[C@]12CCCC3=C1N(CCC3)C(=O)[C@@H](CC(=O)NCCc1ccccc1OC)C2	-1	4	.	.	.	.
CCOC(=O)Nc1ccc(OC)c([N+](=O)[O-])c1	-1	6	19	-3	-2	-2
CCCCOCCCNC(=O)C[C@H]1C[C@@]2(C(=O)OC)C(=C[C@H](C3CCCC3)O[C@@H]2C)N(Cc2ccco2)C1=O	-8	-8	.	.	.	.
CN1C(=O)c2cc(NC(=O)Nc3ccccc3)ccc2OC[C@H]2O[C@@H](CC(=O)NCC(F)(F)F)CC[C@@H]21	-3	3	.	.	.	.
O=C(O)COc1ccc(/C=N/NC(=O)C(O)(c2ccccc2)c2ccccc2)cc1	4	7	40*	2	3	-17
C=CCn1c(N)c(C(=O)Nc2cccc(C)c2)c2nc3ccccc3nc21	-3	-3	2	-8	-7	-5
COCCN(C(=O)COC(=O)c1c(-c2ccccc2)noc1C)c1c(N)n(Cc2ccccc2)c(=O)[nH]c1=O	2	-2	4	1	-5	-24
Cc1ccc(OCc2ccc(C(=O)Nc3nccs3)o2)cc1C	-2	-4	56*	-6	2	-21
O=C(/C=C/c1ccccc1)/C=C/c1ccccc1	5	8	81*	-1	1	-25
N/C(=N\OC(=O)COc1ccc(Cl)cc1Cl)c1ccncc1	2	0	48*	-3	3	.
CN(CCOC(=O)CC1C=CCC1)C1CN(Cc2cn(Cc3ccccc3Cl)nn2)S(=O)(=O)C1 (centres undefined)	8	0	.	.	.	.
CSc1nc(NC(C)(C)C)nc(N2CCOCC2)n1	-3	-2	17	-3	-2	-7
OCCN(CCO)c1nc(N2CCCCC2)c2nc(N(CCO)CCO)nc(N3CCCCC3)c2n1	1	26*	-29	-14	-59	.
COC(=O)c1ccc(=O)n(Cc2ccco2)c1	1	1	38*	-2	2	-7
Cc1ccc(C(=O)NC(=S)Nc2ccccc2C(F)(F)F)c(C)c1	-2	10	32*	-23	0	-10
CCc1ccccc1NC(=O)c1cc(C)nn1-c1ccccc1	2	2	.	.	.	.
O=C(Cn1nnc(-c2ccc(N3CCOCC3)cc2)n1)c1ccccc1	-1	-2	.	.	.	.
CCOC(=O)[C@@]12CCCC=C1N(CCc1ccc(Cl)cc1)C(=O)[C@H]2CC(=O)N1CCN(C(=O)c2ccco2)CC1	-7	-4	.	.	.	.
Cn1c(=O)c(N)c2c3c(c(Br)ccc31)C(=O)c1ccccc1-2	16*	-6	-73	-98	-138	-4
Cc1cc(/C=N/NC(N)=S)c(O)c(/C=N/NC(N)=S)c1	5	43*	-7	-16	-122	1
CC(C)C(Cl)=NOC(=O)Nc1ccc(F)cc1	20*	-4	5	-3	9	.
COc1ccc(C(C)C)cc1S(=O)(=O)n1cnc(C)c1	-5	-10	40*	-2	2	3
SMILES	Tn6 DDE FP	DDE Tn7 FP inh	SKN-1 inh	DAGLB inhibitor	MT1-MMP act inh	PolyA inhibitor
Cc1cc(C(=O)CSc2nnc(-c3cccs3)n2Cc2ccccc2)c(C)n1C	8	-3	36*	-1	-5	0
CN(C)CCCO[C@@H]1[C@H]2OC(C)(C)O[C@H]2O[C@@H]1[C@H](O)CO	-3	3	44*	2	6	.
CCCCc1ccc2nc(NC(=O)c3ccc(Br)o3)sc2c1	2	6	.	.	.	.
CC(C)CCNC(=O)c1cnn2c(C(F)(F)F)cc(-c3ccco3)nc12	-10	-5	44*	1	1	-13
O=C(NCCc1ccccc1)c1ccc(Sc2ccccc2Cl)c([N+](=O)[O-])c1	-5	-8	.	.	.	.
Cn1cccc1C(=O)NC(=O)COC(=O)CCNS(=O)(=O)c1cccc(C(F)(F)F)c1	3	-3	-6	-2	4	.
Fc1ccc(-n2nnc(-c3cccnc3Cl)n2)cc1	-2	5	68*	-10	-2	1
O=C(CSc1nnc(-c2ccccc2)n1-c1ccc(Cl)cc1)c1ccc(F)cc1	-6	-6	.	.	.	.
COc1ccc(/C=C/C(=O)NC2=NCCS2)c(OC)c1	-4	-2	.	.	.	.
COc1ccc2c(c1)OC/C(=C/c1cccs1)C2=O	-1	1	54*	-11	3	-5
N/C(=N\OC(=O)/C=C/c1ccccc1)c1ccccc1	2	-1	36*	-5	4	-5
NS(=O)(=O)c1cccc(NC(=O)CSc2ncnc3ccccc23)c1	-4	-2	-5	-2	-8	-18
Cc1cc2c(NC(=O)CCCC(=O)O)cccc2nn1	3	-8	-15	-2	1	4
Cc1ccc(C(=O)CNc2ccc(Br)cc2)cc1	8	-3	-22	-7	1	-13
CCOC(=O)CN1CC23C=CC(O2)C(C(=O)NCc2cccs2)C3C1=O (centres undefined)	0	1	37*	2	5	5
O=C(C1CCCN1S(=O)(=O)c1ccc([N+](=O)[O-])cc1)N1CCc2ccccc2C1 (centres undefined)	-5	-4	.	.	.	.
Cc1ccc(S(=O)(=O)/N=C2\C=C(NS(=O)(=O)c3ccccc3)C(=O)c3ccccc32)cc1	-6	-1	9	15	13	.
C[C@@]12C[C@@H]3C(=O)N(Cc4ccccc4)CC(=O)N3[C@@H]1N(S(=O)(=O)c1ccccc1)c1ccccc12	-3	-4	.	.	.	.
Brc1ccc(Oc2nnnn2-c2ccccc2)cc1	-1	-2	37*	-8	2	-3
c1ccc(-c2csc(Nc3ccccn3)n2)cc1	-5	-1	67*	-2	1	0

Source: PubChem (several laboratories)
